# Data taken from ChEMBL document CHEMBL1240452, “Synthesis and toxicity towards normal and cancer cell lines of benzimidazolequinones containing fused aromatic rings and 2-aromatic ring substituents” (Eur J Med Chem, 2010).
# Tested on: not listed separately
# Assay: Cytotoxicity against human GM00637 cells after 72 hrs by MTT assay
# Format: functional, cell-based
# Settings: GM00637, 72 h
# Summary of the method: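 Normal human skin fibroblasts GM00637, seeded at 10,000 cells/well and exposed aerobically for 72 h at 37 °C. MTT added for a final 3 h; formazan crystals dissolved in DMSO; absorbance 550 nm with 690 nm reference. Viability relative to DMSO-only control, from at least three independent experiments; IC50 estimated by nonlinear regression of dose-response data.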
row,Compound,IC50
1,CC1Cn2c(nc3c2C(=O)C=CC3=O)-c2ccccc21 (stereo not drawn),1650 nM
2,CC1Cn2c(nc3ccccc32)-c2ccc3ccccc3c21 (stereo not drawn),> 10000 nM
3,CCn1c(-c2ccc3ccccc3c2)nc2c1C(=O)C=CC2=O,40 nM
4,CC1Cn2c(nc3c2C(=O)C=CC3=O)-c2cccnc21 (stereo not drawn),740 nM
5,CCn1c(-c2ccccc2)nc2c1C(=O)C=CC2=O,150 nM
6,CCn1c(-c2cccnc2)nc2c1C(=O)C=CC2=O,480 nM
7,CC1Cn2c(nc3c2C(=O)C=CC3=O)-c2ccc3ccccc3c21 (stereo not drawn),2440 nM
8,CO[C@@]12[C@H](COC(N)=O)C3=C(C(=O)C(C)=C(N)C3=O)N1C[C@@H]1N[C@@H]12 [MITOMYCIN],460 nM

# Tested on: HeLa
# Assay: Cytotoxicity against human HeLa cells after 72 hrs by MTT assay
# Format: functional, cell-based
# Settings: not given
# Summary of the method: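 HeLa (CCL-2) cervical cancer cells, maintained in DMEM with 10% heat-inactivated FBS, penicillin-streptomycin, 2 mM L-glutamine and non-essential amino acids, plated at 1000 cells/well. Aerobic 72 h exposure at 37 °C, then 3 h MTT; formazan taken up in DMSO, read at 550/690 nm. Viability as % DMSO-only value, ≥3 independent experiments; IC50 by nonlinear regression.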
row,Compound,IC50
1,CC1Cn2c(nc3c2C(=O)C=CC3=O)-c2ccccc21 (stereo not drawn),1490 nM
2,CC1Cn2c(nc3ccccc32)-c2ccc3ccccc3c21 (stereo not drawn),> 10000 nM
3,CCn1c(-c2ccc3ccccc3c2)nc2c1C(=O)C=CC2=O,70 nM
4,CC1Cn2c(nc3c2C(=O)C=CC3=O)-c2cccnc21 (stereo not drawn),1510 nM
5,CCn1c(-c2ccccc2)nc2c1C(=O)C=CC2=O,180 nM
6,CCn1c(-c2cccnc2)nc2c1C(=O)C=CC2=O,1500 nM
7,CC1Cn2c(nc3c2C(=O)C=CC3=O)-c2ccc3ccccc3c21 (stereo not drawn),1170 nM
8,CO[C@@]12[C@H](COC(N)=O)C3=C(C(=O)C(C)=C(N)C3=O)N1C[C@@H]1N[C@@H]12 [MITOMYCIN],270 nM

# Tested on: DU-145
# Assay: Cytotoxicity against human DU145 cells after 72 hrs by MTT assay
# Format: functional, cell-based
# Settings: DU-145, 72 h
# Summary of the method: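 DU145 prostate cancer cells, grown in RPMI-1640 with 10% heat-inactivated FBS, penicillin-streptomycin and 2 mM L-glutamine, seeded at 2000 cells/well. Treated aerobically for 72 h at 37 °C, then incubated 3 h with MTT. Formazan dissolved in DMSO; A550 read against 690 nm reference. Viability as % of DMSO-only wells, mean of ≥3 independent experiments; IC50 from nonlinear regression of dose-response curves.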
row,Compound,IC50
1,CC1Cn2c(nc3c2C(=O)C=CC3=O)-c2ccccc21 (stereo not drawn),1090 nM
2,CCn1c(-c2ccc3ccccc3c2)nc2c1C(=O)C=CC2=O,60 nM
3,CC1Cn2c(nc3c2C(=O)C=CC3=O)-c2cccnc21 (stereo not drawn),700 nM
4,CCn1c(-c2ccccc2)nc2c1C(=O)C=CC2=O,70 nM
5,CCn1c(-c2cccnc2)nc2c1C(=O)C=CC2=O,1270 nM
6,CC1Cn2c(nc3c2C(=O)C=CC3=O)-c2ccc3ccccc3c21 (stereo not drawn),780 nM
7,CO[C@@]12[C@H](COC(N)=O)C3=C(C(=O)C(C)=C(N)C3=O)N1C[C@@H]1N[C@@H]12 [MITOMYCIN],170 nM
